# Results gathered from unrelated publications.
# Compare with care: the assays were run in different laboratories.
Compound,tested on,assay,test system,conditions,measurement,result
O=C1NC(=S)S/C1=C\c1ccc(-c2ccc(N(c3ccccc3)c3ccccc3)cc2)c2ccccc12,Streptococcus mutans,"microbial killing, broth dilution",ATCC25175,,MBC,> 1000 µg/mL
Cc1ccc2nc(-c3ccccn3)c(CN(CC(C)C)c3cccc(C(F)(F)F)c3)n2c1,Leishmania infantum,parasite growth,,"intracellular, amastigote",EC50,3.16 µM
O=C1NC(=S)S/C1=C\c1ccc(-c2ccc(N(c3ccccc3)c3ccccc3)cc2)cc1,Streptococcus pyogenes,"microbial killing, broth dilution",ATCC19615,,MBC,> 1000 µg/mL
COc1ccc(/C=C/c2coc3ccc(OC)cc3c2=O)cc1,HSC-2,"cell growth or viability, MTT",,21 h,CC50,2.5 µM
CCCN(c1ccc(F)cc1)c1c(-c2ccccn2)nc2ccccn12,Leishmania infantum,parasite growth,,"5 days, intracellular, amastigote",EC50,1.58 µM
NC(=O)N1c2ccccc2C=Cc2ccccc21,,MES seizures,rat,oral,ED50,10.9 mg/kg
COc1ccc(NC(=O)c2c(Nc3ccccc3)sc(C(=O)NN=Cc3ccc(C)cc3)c2NC(C)=O)cc1,HCT-116,"cell growth or viability, SRB",,"0.1 µM, 48 h",viability,80.5%
N#Cc1ccc(-c2c(-c3ccccn3)nc3n2CCC3)cc1,Leishmania infantum,parasite growth,,"5 days, intracellular, amastigote",EC50,31.6 µM
O=C(O)CN1C(=O)/C(=C/c2ccc(-c3ccc(N(c4ccccc4)c4ccccc4)cc3)cc2)SC1=S,Streptococcus pyogenes,"microbial growth, broth dilution",ATCC19615,,MIC,15.6 µg/mL
Cc1cccc(-c2c(-c3ccccn3)nc3n2CCC3)c1,Leishmania infantum,parasite growth,,"5 days, intracellular, amastigote",EC50,0.631 µM
COc1ccc2occ(/C=C/c3cc(OC)c(OC)c(OC)c3)c(=O)c2c1,HSC-2,"cell growth or viability, MTT",,21 h,CC50,5.1 µM
COc1ccc(C=NNC(=O)c2sc(Nc3ccccc3)c(C(=O)Nc3ccc(OC)cc3)c2NC(C)=O)cc1,HCT-116,"cell growth or viability, SRB",,"10 nM, 48 h",viability,86.1%
O=C1O[C@H]([C@@H](O)CO)C(O)=C1O,,"DPPH scavenging, absorbance",,15 min,EC50,34 µM
O=C(O)CN1C(=O)/C(=C/c2c3ccccc3c(-c3ccc(N(c4ccccc4)c4ccccc4)cc3)c3ccccc23)NC1=S,Streptococcus mutans,"microbial killing, broth dilution",ATCC25175,,MBC,> 1000 µg/mL
Fc1ccc(Nc2c(-c3ccc(F)cn3)nc3ccccn23)cc1,Leishmania infantum,parasite growth,,"5 days, intracellular, amastigote",EC50,12.6 µM
O=C(O)CN1C(=O)/C(=C/c2c3ccccc3c(-c3ccc(N(c4ccccc4)c4ccccc4)cc3)c3ccccc23)SC1=S,Streptococcus mutans,"microbial killing, broth dilution",ATCC25175,,MBC,> 1000 µg/mL
COc1ccc(NC(=O)c2c(Nc3ccccc3)sc(C(=O)NN=Cc3ccc(Br)cc3)c2NC(C)=O)cc1,HCT-116,"cell growth or viability, SRB",,"1 µM, 48 h",viability,72.8%
c1ccc(-c2nc3n(c2-c2ccncc2)CCC3)nc1,Leishmania infantum,parasite growth,,"intracellular, amastigote",IC50,> 64 µM
COc1ccc(NC(=O)c2c(Nc3ccccc3)sc(C(=O)NN=Cc3ccc(OC)c(O)c3)c2NC(C)=O)cc1,HCT-116,"cell growth or viability, SRB",,"10 µM, 48 h",viability,35.6%
O=C(O)CN1C(=O)/C(=C/c2ccc(-c3ccc(N(c4ccccc4)c4ccccc4)cc3)c3ccccc23)SC1=S,Streptococcus mutans,"microbial killing, broth dilution",ATCC25175,,MBC,> 1000 µg/mL
COc1ccc(NC(=O)c2c(Nc3ccccc3)sc(C#N)c2NC(=O)CNc2ccc([N+](=O)[O-])cc2)cc1,HCT-116,"cell growth or viability, SRB",,"10 nM, 48 h",viability,92.4%
O=C1NC(=S)N/C1=C\c1ccc(-c2ccc(N(c3ccccc3)c3ccccc3)cc2)cc1,Streptococcus mutans,"microbial killing, broth dilution",ATCC25175,,MBC,> 1000 µg/mL
CNC(=O)c1cc(Oc2ccc(NC(=O)Nc3ccc(Cl)c(C(F)(F)F)c3)cc2)ccn1,HCT-116,"cell growth or viability, SRB",,"1 nM, 48 h",viability,100%
Cc1ccc2nc(-c3ccccc3)c(CNc3ccc(F)cc3)n2c1,Leishmania infantum,parasite growth,,"intracellular, amastigote",IC50,> 64 µM
COc1ccc(NC(=O)c2c(Nc3ccccc3)sc(C#N)c2NC(=O)CNc2ccc(Cl)cc2)cc1,HCT-116,"cell growth or viability, SRB",,"1 µM, 48 h",viability,60.1%
Cc1c(C)c2c(c(C)c1O)CCC(C)(C(=O)O)O2 (stereo not shown),,"lipid peroxidation, inhibitor",,,IC50,107 µg/mL
COc1ccc(NC(=O)c2c(Nc3ccccc3)sc(C(=O)NN=Cc3ccc(Cl)cc3)c2NC(C)=O)cc1,HCT-116,"cell growth or viability, SRB",,"100 µM, 48 h",viability,50.9%
CN(C)C(=O)c1ccc(-c2c(-c3ccccn3)nc3n2CCC3)cc1,Leishmania infantum,parasite growth,,"5 days, intracellular, amastigote",EC50,39.8 µM
